Data reported in ChEMBL document CHEMBL3580637, “Selective Inhibition of Bacterial Topoisomerase I by alkynyl-bisbenzimidazoles” (Medchemcomm, 2014).
In brackets after ≈: the same amount, converted by molar mass. Activity calls are given as the source filed them. No cut-off for these calls is given here.

Key:
[1] = Inhibition of Escherichia coli DNA topoisomerase-1 using supercoiled pBAD-GFPuv plasmid DNA as substrate assessed as prevention of supercoiled DNA template from relaxation after 15 mins by agarose gel electrophoresis
[2] = molecular target: T1, DNA topoisomerase 1 (Homo sapiens) (UniProt P11387); assay: Inhibition of human DNA topoisomerase-1 using supercoiled pBAD-GFPuv plasmid DNA as substrate assessed as prevention of supercoiled DNA template from relaxation at 50 uM after 30 mins by agarose gel electrophoresis relative to control
T1 sequence (whole entry): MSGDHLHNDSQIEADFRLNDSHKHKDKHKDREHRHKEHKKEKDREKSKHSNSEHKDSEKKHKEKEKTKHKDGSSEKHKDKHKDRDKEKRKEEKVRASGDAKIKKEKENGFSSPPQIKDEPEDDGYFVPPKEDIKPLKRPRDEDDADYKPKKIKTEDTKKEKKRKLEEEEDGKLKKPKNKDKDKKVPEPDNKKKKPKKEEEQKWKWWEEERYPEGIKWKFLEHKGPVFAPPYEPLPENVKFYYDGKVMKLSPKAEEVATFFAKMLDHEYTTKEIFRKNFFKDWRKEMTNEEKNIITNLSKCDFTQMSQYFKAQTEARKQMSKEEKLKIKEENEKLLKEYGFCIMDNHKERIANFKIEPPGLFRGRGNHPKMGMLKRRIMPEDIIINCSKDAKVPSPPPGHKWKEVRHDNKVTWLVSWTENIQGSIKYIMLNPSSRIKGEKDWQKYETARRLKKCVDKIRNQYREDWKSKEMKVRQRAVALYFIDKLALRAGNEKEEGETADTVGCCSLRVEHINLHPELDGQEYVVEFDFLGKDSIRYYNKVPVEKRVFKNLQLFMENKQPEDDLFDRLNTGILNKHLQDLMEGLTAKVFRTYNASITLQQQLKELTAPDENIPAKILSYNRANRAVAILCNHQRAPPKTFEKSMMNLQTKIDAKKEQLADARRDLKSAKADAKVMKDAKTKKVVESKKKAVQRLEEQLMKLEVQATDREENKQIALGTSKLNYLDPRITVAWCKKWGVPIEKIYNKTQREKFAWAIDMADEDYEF
Outline: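 Human topoisomerase I (2 units) was incubated with 250 ng supercoiled pBAD-GFPuv in 20 mM Tris-HCl pH 7.9, 50 mM KAc, 10 mM Mg(Ac)2, 1 mM DTT and 1 µg/ml BSA, with compound at 10 or 50 µM, for 30 min at 37 °C. After a phenol stop, DNA was resolved on 1% agarose without chloroquine beside a relaxed plasmid marker and stained with ethidium bromide.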

[3] = molecular target: T2, DNA gyrase (Escherichia coli) (UniProt P0AES6+P0AES4); assay: Inhibition of Escherichia coli DNA gyrase using relaxed pBAD-GFPuv plasmid DNA as substrate at 1 to 50 uM after 30 mins by agarose gel electrophoresis; type: protein-complex assay
[4] = Binding affinity to dA60.dT60 DNA (unknown origin) assessed as change in melting temperature at 10 uM by UV-Vis spectrophotometric analysis
Outline: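 Preformed dA60·dT60 duplex (equimolar strands heated 95 °C 15 min in 10 mM sodium cacodylate, 0.1 mM EDTA, 100 mM NaCl, pH 7.0, slowly cooled) at 1 µM duplex with 10 µM ligand (diluted from DMSO stock). Absorbance melting in 1 cm quartz cells, heating 0.2 °C/min, data every 1.0 °C; Tm shift versus ligand-free duplex.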

Calf thymus DNA = assay: Binding affinity to calf thymus DNA assessed as change in melting temperature relative to control; type: nucleic-acid assay; settings: Bos taurus
DU-145 = assay: Cytotoxicity against human DU145 cells after 48 hrs by sulforhodamine B assay; type: cell-based; settings: DU-145, 48 h
Outline: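 DU145 cells were seeded and allowed 24 h to resume growth at 37 °C, 5% CO2. They were treated in triplicate at final 20, 10, 5, 2.5, 1.25, 0.625 and 0.0625 µM for 48 h, alongside untreated and media-only wells. Cells were fixed with cold TCA (16% final) and stained with sulforhodamine B in 1% acetic acid. Bound dye was solubilized in 10 mM Tris base and read at 560 nm to give IC50.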

Escherichia coli [5] = assay: Antibacterial activity against Escherichia coli K-12 after 24 hrs by microbroth dilution method; type: functional; settings: K-12, 24 h
Outline: (§1)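 Organisms were grown to log phase in Mueller-Hinton broth at 37 °C with shaking. They were pelleted, resuspended in 0.85% saline to OD625 0.1, and dispensed at a final 5×10^5 CFU/mL per CLSI microbroth dilution. Plates were run in triplicate and incubated 24 h at 37 °C, then OD625 was read. MIC was the lowest concentration giving complete growth inhibition versus untreated controls.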

Enterococcus faecalis = assay: Antibacterial activity against Enterococcus faecalis ATCC 29212 after 24 hrs by microbroth dilution method; type: functional; settings: ATCC 29212, 24 h; outline: as §1
DNA topoisomerase 1 = molecular target: T3, DNA topoisomerase 1 (Homo sapiens, UniProt P11387); assay: Inhibition of human DNA topoisomerase-1 using supercoiled pBAD-GFPuv plasmid DNA as substrate assessed as prevention of supercoiled DNA template from relaxation after 30 mins by agarose gel electrophoresis
T3 sequence (P11387 whole entry): T1 sequence (whole entry)
Outline: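 Compound at 5–50 µM final; 30 min at 37 °C, phenol stop. Read on 1% agarose/TAE gel with ethidium stain. IC50 = concentration at 50% (−) supercoiled DNA by densitometry; mean of ≥3 determinations.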

Staphylococcus aureus [6] = assay: Antibacterial activity against Staphylococcus aureus ATCC 29213 after 24 hrs by microbroth dilution method; type: functional; settings: ATCC 29213, 24 h; outline: as §1
Staphylococcus aureus [7] = assay: Antibacterial activity against Staphylococcus aureus ATCC 33591 after 24 hrs by microbroth dilution method; type: functional; settings: ATCC 33591, 24 h; outline: as §1
Escherichia coli [8] = assay: Antibacterial activity against Escherichia coli ATCC 25922 after 24 hrs by microbroth dilution method; type: functional; settings: ATCC 25922, 24 h; outline: as §1
[9] = molecular target: DNA topoisomerase 2-alpha (Homo sapiens, UniProt P11388); assay: Inhibition of human DNA topoisomerase-2 using supercoiled pBAD-GFPuv plasmid DNA as substrate assessed as prevention of supercoiled DNA template from relaxation after 30 mins by agarose gel electrophoresis
Outline: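 Compound at 5–50 µM final; 30 min at 37 °C, phenol stop. Read on 1% agarose/TAE gel with ethidium stain. IC50 = concentration at 50% (−) supercoiled DNA by band intensity; mean of ≥3 determinations.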

Pseudomonas aeruginosa = assay: Antibacterial activity against Pseudomonas aeruginosa ATCC 27853 after 24 hrs by microbroth dilution method; type: functional; settings: ATCC 27853, 24 h; outline: as §1
[10] = molecular target: T2, DNA gyrase (Escherichia coli); assay: Inhibition of Escherichia coli DNA gyrase using relaxed pBAD-GFPuv plasmid DNA as substrate at 1 to 10 uM after 30 mins by agarose gel electrophoresis; type: protein-complex assay
[11] = Inhibition of Escherichia coli DNA topoisomerase-1 using supercoiled pBAD/Thio plasmid DNA as substrate assessed as prevention of supercoiled DNA from relaxation after 30 mins by agarose gel electrophoresis

Sequence of DNA topoisomerase 2-alpha (P11388 whole entry): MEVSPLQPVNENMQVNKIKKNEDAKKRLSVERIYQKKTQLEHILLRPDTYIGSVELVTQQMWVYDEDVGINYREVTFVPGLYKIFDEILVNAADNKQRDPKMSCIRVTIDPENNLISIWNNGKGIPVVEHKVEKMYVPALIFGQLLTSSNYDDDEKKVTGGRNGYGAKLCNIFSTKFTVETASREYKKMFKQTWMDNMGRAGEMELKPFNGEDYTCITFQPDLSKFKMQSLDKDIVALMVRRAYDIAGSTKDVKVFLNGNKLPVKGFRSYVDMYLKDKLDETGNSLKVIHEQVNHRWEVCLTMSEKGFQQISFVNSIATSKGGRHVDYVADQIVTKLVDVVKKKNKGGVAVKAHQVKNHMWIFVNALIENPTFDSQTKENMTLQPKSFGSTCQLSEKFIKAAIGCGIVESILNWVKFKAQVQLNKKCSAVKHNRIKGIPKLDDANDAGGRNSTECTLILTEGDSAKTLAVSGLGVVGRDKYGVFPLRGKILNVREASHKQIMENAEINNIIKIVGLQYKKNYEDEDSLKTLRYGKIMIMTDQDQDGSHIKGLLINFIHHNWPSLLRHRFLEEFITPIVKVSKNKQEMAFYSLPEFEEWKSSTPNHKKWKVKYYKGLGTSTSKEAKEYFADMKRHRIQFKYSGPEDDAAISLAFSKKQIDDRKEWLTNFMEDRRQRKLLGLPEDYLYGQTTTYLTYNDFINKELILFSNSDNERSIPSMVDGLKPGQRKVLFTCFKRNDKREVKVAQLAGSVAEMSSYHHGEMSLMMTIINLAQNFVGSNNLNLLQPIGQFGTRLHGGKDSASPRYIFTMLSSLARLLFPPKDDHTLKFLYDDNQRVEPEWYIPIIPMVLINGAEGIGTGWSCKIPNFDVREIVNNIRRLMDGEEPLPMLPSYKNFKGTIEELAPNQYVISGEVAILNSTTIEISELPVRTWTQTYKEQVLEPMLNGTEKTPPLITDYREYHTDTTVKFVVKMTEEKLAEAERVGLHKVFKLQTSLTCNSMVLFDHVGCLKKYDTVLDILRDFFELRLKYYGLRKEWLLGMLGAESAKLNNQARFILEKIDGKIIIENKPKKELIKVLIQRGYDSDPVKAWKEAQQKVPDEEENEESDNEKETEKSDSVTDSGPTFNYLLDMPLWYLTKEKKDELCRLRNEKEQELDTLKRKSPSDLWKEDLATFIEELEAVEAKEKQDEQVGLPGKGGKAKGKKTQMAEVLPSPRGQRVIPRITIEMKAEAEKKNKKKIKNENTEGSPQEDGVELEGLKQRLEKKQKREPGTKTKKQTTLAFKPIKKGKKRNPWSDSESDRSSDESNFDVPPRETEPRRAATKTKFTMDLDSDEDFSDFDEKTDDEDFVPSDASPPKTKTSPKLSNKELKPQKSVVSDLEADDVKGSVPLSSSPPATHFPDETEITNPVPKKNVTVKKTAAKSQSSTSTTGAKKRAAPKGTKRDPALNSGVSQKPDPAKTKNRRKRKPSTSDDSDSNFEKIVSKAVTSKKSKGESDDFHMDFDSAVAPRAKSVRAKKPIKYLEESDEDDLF

SMILES	IC50 [1]	inhibition [2]	inhibition [3]	ΔTm [4]	ΔTm (Calf thymus DNA)	IC50 (DU-145)	MIC (Escherichia coli [5])	MIC (Enterococcus faecalis)	IC50 (DNA topoisomerase 1)	MIC (Staphylococcus aureus [6])	MIC (Staphylococcus aureus [7])	MIC (Escherichia coli [8])	IC50 [9]	MIC (Pseudomonas aeruginosa)	inhibition [10]	IC50 [11]
C#CCCCCCCCCCOc1ccc(-c2nc3ccc(-c4nc5ccc(N6CCN(C)CC6)cc5[nH]4)cc3[nH]2)cc1	2.47 µM	5%	inactive	8 °C	1 °C	> 10 µM	8 µg/mL (≈ 13.9 µM)	16 µg/mL (≈ 27.8 µM)	–	–	–	–	–	–	–	–
CCOc1ccc(-c2nc3cc(-c4nc5cc(N6CCN(C)CC6)ccc5[nH]4)ccc3[nH]2)cc1	29.8 µM	–	–	24.1 °C	–	4.25 µM	–	16 µg/mL (≈ 35.4 µM)	> 50 µM	2 µg/mL (≈ 4.42 µM)	2 µg/mL (≈ 4.42 µM)	8 µg/mL (≈ 17.7 µM)	–	–	–	–
CN1CCN(c2ccc3[nH]c(-c4ccc5[nH]c(-c6ccc(O)cc6)nc5c4)nc3c2)CC1 [HOECHST 33258]	19.5 µM	–	inactive	24.6 °C	–	–	–	16 µg/mL (≈ 37.7 µM)	22.9 µM	≥ 32 µg/mL	16 µg/mL (≈ 37.7 µM)	–	28.9 µM	–	–	–
C#CCOCCCCOc1ccc(-c2nc3ccc(-c4nc5ccc(N6CCN(C)CC6)cc5[nH]4)cc3[nH]2)cc1	6.63 µM	5%	inactive	23.4 °C	1 °C	–	8 µg/mL (≈ 15 µM)	–	–	2 µg/mL (≈ 3.74 µM)	2 µg/mL (≈ 3.74 µM)	8 µg/mL (≈ 15 µM)	–	16 µg/mL (≈ 29.9 µM)	–	–
C#CCCCCOc1ccc(-c2nc3ccc(-c4nc5ccc(N6CCN(C)CC6)cc5[nH]4)cc3[nH]2)cc1	4.57 µM	5%	inactive	20.9 °C	1 °C	2.12 µM	8 µg/mL (≈ 15.9 µM)	4 µg/mL (≈ 7.93 µM)	–	2 µg/mL (≈ 3.96 µM)	2 µg/mL (≈ 3.96 µM)	8 µg/mL (≈ 15.9 µM)	–	16 µg/mL (≈ 31.7 µM)	–	–
C#CCOc1ccc(-c2nc3ccc(-c4nc5ccc(N6CCN(C)CC6)cc5[nH]4)cc3[nH]2)cc1	5.5 µM	70%	–	22.9 °C	1 °C	–	8 µg/mL (≈ 17.3 µM)	16 µg/mL (≈ 34.6 µM)	–	2 µg/mL (≈ 4.32 µM)	2 µg/mL (≈ 4.32 µM)	8 µg/mL (≈ 17.3 µM)	–	–	inactive	–
COc1ccc(-c2nc3cc(-c4nc5cc(N6CCN(C)CC6)ccc5[nH]4)ccc3[nH]2)cc1OC	–	–	–	–	–	–	–	–	–	–	–	–	–	–	–	3.8 µM
